Measurements as given in PubChem BioAssay AID463077 (The Scripps Research Institute Molecular Screening Center, 2010).
Blank lines part the entries; values can stand above or below the molecule they belong to. Active and inactive are the calls of the source.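 Rule for the calls: active = compounds whose half-inhibition concentration IC50 on CK1 delta kinase is at most 1 µM; inactive = the rest.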

Target: Casein kinase I isoform delta (Homo sapiens) (UniProt P48730)
Assay: CK1d kinase inhibitors, late-stage follow-up, biochemical, radioactive 33P-ATP, purified kinase, powder samples (AID 463077)
Conditions: 33P-ATP filter-binding, CK1tide
How it was run: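 Test system: Purified human casein kinase 1 delta (CK1d) enzyme | Buffer or medium: pH 7.5 HEPES buffer with 1% DMSO | Dosing: 10-point threefold dilution series from nominal 50 µM top dose | Incubation: Kinase reaction run 120 min at room temperature | Detection: 33P incorporation by filter binding | Evaluation: IC50 from radioactivity ratio versus concentration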

Chain of Casein kinase I isoform delta (Homo sapiens) (P48730 whole entry, looked up, canonical isoform): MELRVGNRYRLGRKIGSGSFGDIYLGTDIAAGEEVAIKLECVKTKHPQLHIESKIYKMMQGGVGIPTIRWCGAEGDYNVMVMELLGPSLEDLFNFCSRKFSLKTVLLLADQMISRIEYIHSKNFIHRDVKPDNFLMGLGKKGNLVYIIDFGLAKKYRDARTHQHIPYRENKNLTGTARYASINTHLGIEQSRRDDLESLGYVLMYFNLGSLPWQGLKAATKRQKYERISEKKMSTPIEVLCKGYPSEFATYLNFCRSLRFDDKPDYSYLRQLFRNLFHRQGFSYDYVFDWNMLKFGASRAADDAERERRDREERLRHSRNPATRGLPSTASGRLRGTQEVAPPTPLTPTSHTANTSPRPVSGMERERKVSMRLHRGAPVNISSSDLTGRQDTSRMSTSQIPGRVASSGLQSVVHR

Structure (SMILES): c1ccc2cc3[nH]c(CNc4nc(N5CCOCC5)nc5c4ncn5-c4ccsc4)nc3cc2c1
IC50: 129 nM

Structure (SMILES): O=[N+]([O-])c1ccc2nc(CNc3nc(N4CCOCC4)nc4c3ncn4-c3ccsc3)[nH]c2c1
IC50: 21 nM

Structure (SMILES): FC(F)(F)c1cccc2[nH]c(CNc3nc(N4CCOCC4)nc4c3ncn4-c3ccsc3)nc12
IC50: 128 nM

Structure (SMILES): CC(C)n1cnc2c(NCc3nc4c([N+](=O)[O-])cccc4[nH]3)nc(N3CCOCC3)nc21
IC50: 815 nM

Structure (SMILES): COc1ccc2nc(CNc3nc(N4CCOCC4)nc4c3ncn4-c3ccsc3)[nH]c2c1
IC50: 17 nM

Results, then the molecule that gave them:

IC50: 105 nM
Structure (SMILES): Clc1ccc2nc(CNc3nc(N4CCOCC4)nc4c3ncn4-c3ccsc3)[nH]c2c1

IC50: 161 nM
Structure (SMILES): c1ccc2[nH]c(CNc3nc(N4CCOCC4)nc4c3ncn4-c3ccsc3)nc2c1

IC50: 50 nM
Structure (SMILES): Fc1ccc2nc(CNc3nc(N4CCOCC4)nc4c3ncn4-c3ccsc3)[nH]c2c1

IC50: 13 nM
Structure (SMILES): FC(F)(F)c1ccc2nc(CNc3nc(N4CCOCC4)nc4c3ncn4-c3ccsc3)[nH]c2c1

IC50: 11 nM
Structure (SMILES): N#Cc1ccc2nc(CNc3nc(N4CCOCC4)nc4c3ncn4-c3ccsc3)[nH]c2c1

IC50: inactive
Structure (SMILES): Cc1ccnc(NC(=O)CCCOc2cc(=O)n(C)c3ccccc23)c1

IC50: 49 nM
Structure (SMILES): O=[N+]([O-])c1cccc2[nH]c(CNc3nc(N4CCOCC4)nc4c3ncn4-c3ccsc3)nc12

IC50: 361 nM
Structure (SMILES): CCOC(=O)c1cccc2[nH]c(CNc3nc(N4CCOCC4)nc4c3ncn4-c3ccsc3)nc12
